Experimental data reported in ChEMBL document CHEMBL1151705, “Novel azalides derived from 16-membered macrolides. Part II: Isolation of the linear 9-formylcarboxylic acid and its sequential macrocyclization with an amino alcohol or an azidoamine” (2008).
In brackets after ≈: the same amount, converted by molar mass.

Experiments:
Streptococcus pneumoniae [1] = experiment: Antimicrobial activity against Streptococcus pneumoniae 4 constitutively expressing ermB after 20 hrs by agar dilution method; type: functional; conditions: Streptococcus pneumoniae, 20 h; read-out: MIC
Outline: (§1)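 Streptococci, H. influenzae and M. catarrhalis were precultured on blood agar plates. Suspensions of about 10⁶ CFU/ml were inoculated onto sensitivity disk agar supplemented with 5% horse blood and incubated at 37 °C for 20 h. MIC was read as the lowest drug concentration with no visible growth.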

Streptococcus pneumoniae [2] = experiment: Antimicrobial activity against drug-susceptible Streptococcus pneumoniae DP1 Type1 after 20 hrs by agar dilution method; type: functional; outline: as §1
Haemophilus influenzae [3] = experiment: Antimicrobial activity against drug-susceptible Haemophilus influenzae 3 after 20 hrs by agar dilution method; type: functional; conditions: Haemophilus influenzae, 20 h; read-out: MIC; outline: as §1
Streptococcus pneumoniae [4] = experiment: Antimicrobial activity against drug-susceptible Streptococcus pneumoniae 2 after 20 hrs by agar dilution method; type: functional; conditions: Streptococcus pneumoniae, 20 h; read-out: MIC; outline: as §1
Staphylococcus aureus [5] = experiment: Antimicrobial activity against drug-susceptible Staphylococcus aureus 209P JC-1 after 20 hrs by agar dilution method; type: functional
Outline: (§2)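 Agar dilution MIC. S. aureus seed culture was grown in sensitivity test broth. Cell suspension (about 10⁶ CFU/ml) was inoculated onto sensitivity disk agar with 5% horse blood and incubated at 37 °C for 20 h. MIC was the lowest drug concentration that prevented visible growth.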

Haemophilus influenzae [6] = experiment: Antimicrobial activity against drug-susceptible Haemophilus influenzae 4 after 20 hrs by agar dilution method; type: functional; conditions: Haemophilus influenzae, 20 h; read-out: MIC; outline: as §1
Staphylococcus aureus [7] = experiment: Antimicrobial activity against drug-susceptible Staphylococcus aureus 2 after 20 hrs by agar dilution method; type: functional; outline: as §2
Moraxella catarrhalis [8] = experiment: Antimicrobial activity against drug-susceptible Moraxella catarrhalis 2 after 20 hrs by agar dilution method; type: functional; outline: as §1
Staphylococcus aureus [9] = experiment: Antimicrobial activity against drug-susceptible Staphylococcus aureus 3 after 20 hrs by agar dilution method; type: functional; outline: as §2
Streptococcus pneumoniae [10] = experiment: Antimicrobial activity against Streptococcus pneumoniae 7 expressing inducible ermB after 20 hrs by agar dilution method; type: functional; outline: as §1
Streptococcus pneumoniae [11] = experiment: Antimicrobial activity against Streptococcus pneumoniae 6 constitutively expressing ermB after 20 hrs by agar dilution method; type: functional; conditions: Streptococcus pneumoniae, 20 h; read-out: MIC; outline: as §1
Staphylococcus aureus [12] = experiment: Antimicrobial activity against Staphylococcus aureus 4 constitutively expressing ermA after 20 hrs by agar dilution method; type: functional; outline: as §2
Staphylococcus aureus [13] = experiment: Antimicrobial activity against Staphylococcus aureus 6 expressing inducible ermC after 20 hrs by agar dilution method
Moraxella catarrhalis [14] = experiment: Antimicrobial activity against drug-susceptible Moraxella catarrhalis 1 after 20 hrs by agar dilution method; type: functional; outline: as §1
Streptococcus pyogenes [15] = experiment: Antimicrobial activity against Streptococcus pyogenes 3 expressing mefA after 20 hrs by agar dilution method; type: functional; conditions: Streptococcus pyogenes, 20 h; read-out: MIC; outline: as §1
Haemophilus influenzae [16] = experiment: Antimicrobial activity against drug-susceptible Haemophilus influenzae 2 after 20 hrs by agar dilution method; type: functional; conditions: Haemophilus influenzae, 20 h; read-out: MIC; outline: as §1
Streptococcus pneumoniae [17] = experiment: Antimicrobial activity against drug-susceptible Streptococcus pneumoniae 3 after 20 hrs by agar dilution method; type: functional; outline: as §1
Streptococcus pyogenes [18] = experiment: Antimicrobial activity against drug-susceptible Streptococcus pyogenes 1 after 20 hrs by agar dilution method; type: functional; conditions: Streptococcus pyogenes, 20 h; read-out: MIC; outline: as §1
Streptococcus pneumoniae [19] = experiment: Antimicrobial activity against Streptococcus pneumoniae 9 expressing mefA after 20 hrs by agar dilution method; type: functional; conditions: Streptococcus pneumoniae, 20 h; read-out: MIC; outline: as §1
Streptococcus pneumoniae [20] = experiment: Antimicrobial activity against Streptococcus pneumoniae 10 expressing mefA after 20 hrs by agar dilution method; type: functional; conditions: Streptococcus pneumoniae, 20 h; read-out: MIC; outline: as §1
Streptococcus pyogenes [21] = experiment: Antimicrobial activity against Streptococcus pyogenes 2 constitutively expressing ermB after 20 hrs by agar dilution method; type: functional; outline: as §1
Streptococcus pneumoniae [22] = experiment: Antimicrobial activity against Streptococcus pneumoniae 8 expressing inducible ermB after 20 hrs by agar dilution method; type: functional; outline: as §1
Haemophilus influenzae [23] = experiment: Antimicrobial activity against drug-susceptible Haemophilus influenzae 1 after 20 hrs by agar dilution method; type: functional; conditions: Haemophilus influenzae, 20 h; read-out: MIC; outline: as §1
Streptococcus pneumoniae [24] = experiment: Antimicrobial activity against Streptococcus pneumoniae 5 constitutively expressing ermB/mefA after 20 hrs by agar dilution method; type: functional; conditions: Streptococcus pneumoniae, 20 h; read-out: MIC; outline: as §1
Staphylococcus aureus [25] = experiment: Antimicrobial activity against Staphylococcus aureus 5 expressing inducible ermB after 20 hrs by agar dilution method; type: functional; outline: as §2
[26] = Streptococcus pneumoniae, 20 h, read-out: MIC

MIC (Streptococcus pneumoniae [1]) [µg/mL] | MIC (Streptococcus pneumoniae [2]) [µg/mL] | MIC (Haemophilus influenzae [3]) [µg/mL] | MIC (Streptococcus pneumoniae [4]) [µg/mL] | MIC (Staphylococcus aureus [5]) [µg/mL] | MIC (Haemophilus influenzae [6]) [µg/mL] | MIC (Staphylococcus aureus [7]) [µg/mL] | MIC (Streptococcus pneumoniae [11]) [µg/mL] | MIC (Staphylococcus aureus [12]) [µg/mL] | MIC (Staphylococcus aureus [13]) [µg/mL] | MIC (Moraxella catarrhalis [14]) [µg/mL] | MIC (Streptococcus pyogenes [15]) [µg/mL] | MIC (Haemophilus influenzae [16]) [µg/mL] | MIC (Streptococcus pyogenes [18]) [µg/mL] | MIC (Streptococcus pneumoniae [19]) [µg/mL] | MIC (Streptococcus pneumoniae [20]) [µg/mL] | MIC (Streptococcus pyogenes [21]) [µg/mL] | MIC (Haemophilus influenzae [23]) [µg/mL] | MIC (Streptococcus pneumoniae [24]) [µg/mL] | MIC (Staphylococcus aureus [25]) [µg/mL] | Structure (SMILES) | other results
> 128 | 0.06 (≈ 0.0617 µM) | 8 (≈ 8.22 µM) | 0.13 (≈ 0.134 µM) | 1 (≈ 1.03 µM) | 8 (≈ 8.22 µM) | 1 (≈ 1.03 µM) | > 128 | > 128 | 1 (≈ 1.03 µM) | 2 (≈ 2.06 µM) | 2 (≈ 2.06 µM) | 2 (≈ 2.06 µM) | 0.25 (≈ 0.257 µM) | 0.13 (≈ 0.134 µM) | 0.13 (≈ 0.134 µM) | > 128 | 32 (≈ 32.9 µM) | > 128 | 1 (≈ 1.03 µM) | CCOC(=O)[C@H]1[C@H](C)O[C@@H](O[C@H]2[C@H](N(C)C)[C@@H](O)[C@H](O[C@H]3[C@@H](CC=O)C[C@@H](C)[C@@H](O)CN(C)CCC(CCCc4ccnc5ccccc45)NC(=O)C[C@@H](OC(=O)CC)[C@@H]3OC)O[C@@H]2C)C[C@@]1(C)O (stereo in doubt; form 1) | MIC (Moraxella catarrhalis [8]): 2 µg/mL (≈ 2.06 µM); MIC (Staphylococcus aureus [9]): 0.5 µg/mL (≈ 0.514 µM); MIC (Streptococcus pneumoniae [10]; [26]): 32 µg/mL (≈ 32.9 µM); MIC (Streptococcus pneumoniae [17]; [26]): 0.13 µg/mL (≈ 0.134 µM); MIC (Streptococcus pneumoniae [22]; [26]): 32 µg/mL (≈ 32.9 µM)
> 128 | 0.03 | 8 | 0.13 | 0.5 | 8 | 1 | > 128 | > 128 | 0.5 | 1 | 1 | 1 | 0.25 | 0.13 | 0.13 | > 128 | 32 | > 128 | 0.5 | CCOC(=O)[C@H]1[C@H](C)O[C@@H](O[C@H]2[C@H](N(C)C)[C@@H](O)[C@H](O[C@H]3[C@@H](CC=O)C[C@@H](C)[C@@H](O)CN(C)CCC(/C=C/Cc4ccnc5ccccc45)NC(=O)C[C@@H](OC(=O)CC)[C@@H]3OC)O[C@@H]2C)C[C@@]1(C)O (mixture of isomers) | MIC (Moraxella catarrhalis [8]; Moraxella catarrhalis, 20 h, read-out: MIC): 2 µg/mL; MIC (Staphylococcus aureus [9]; Staphylococcus aureus, 20 h, read-out: MIC): 0.5 µg/mL; MIC (Streptococcus pneumoniae [10]): 8 µg/mL; MIC (Streptococcus pneumoniae [17]): 0.06 µg/mL; MIC (Streptococcus pneumoniae [22]): 8 µg/mL
> 128 |  | 16 (≈ 16.5 µM) | 0.13 (≈ 0.134 µM) | 1 (≈ 1.03 µM) | 32 (≈ 32.9 µM) | 2 (≈ 2.06 µM) | > 128 | > 128 | 1 (≈ 1.03 µM) | 2 (≈ 2.06 µM) | 2 (≈ 2.06 µM) | 2 (≈ 2.06 µM) | 0.5 (≈ 0.515 µM) | 0.25 (≈ 0.257 µM) | 0.25 (≈ 0.257 µM) | > 128 | 64 (≈ 65.9 µM) | > 128 | 0.5 (≈ 0.515 µM) | CCOC(=O)[C@H]1[C@H](C)O[C@@H](O[C@H]2[C@H](N(C)C)[C@@H](O)[C@H](O[C@H]3[C@@H](CC=O)C[C@@H](C)[C@@H](O)CN(C)CCC(C/C=C/c4ccnc5ccccc45)NC(=O)C[C@@H](OC(=O)CC)[C@@H]3OC)O[C@@H]2C)C[C@@]1(C)O (single isomer, unassigned) | MIC (Streptococcus pneumoniae [2]; [26]): 0.13 µg/mL (≈ 0.134 µM); MIC (Moraxella catarrhalis [8]): 1 µg/mL (≈ 1.03 µM); MIC (Staphylococcus aureus [9]): 0.5 µg/mL (≈ 0.515 µM); MIC (Streptococcus pneumoniae [10]; [26]): > 128 µg/mL; MIC (Streptococcus pneumoniae [17]; [26]): 0.25 µg/mL (≈ 0.257 µM); MIC (Streptococcus pneumoniae [22]; [26]): > 128 µg/mL
